The subject of series [1] is HepG2. Briefly: Cytotoxicity against human HepG2 cells assessed as cell growth inhibition after 24 hrs by MTT assay. In kind it is functional, cell-based. The note with it: HepG2, 24 h. The method in brief: (§1)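 Cell lines grown to log phase in RPMI-1640 with 10% FBS, penicillin and streptomycin. About 10^5 cells/mL were plated and pre-incubated 24 h at 37 °C in 5% CO2. Compounds were given in DMSO, final ≤2% (v/v). MTT read-out was OD at 490 nm. Triplicate wells per concentration, each assay run ≥3 times. IC50 is 50% OD reduction versus untreated cells, calculated by the Logit method. Cisplatin was the reference.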
In general terms: Formazan colour is commonly taken as a measure of viable cells.

Series [2] has as its system MCF7. In words: Cytotoxicity against human MCF7 cells assessed as cell growth inhibition after 24 hrs by MTT assay. Format: functional, cell-based. The note with it: MCF7, 24 h. Put shortly:
as §1

Series [3] in a line: Cytotoxicity against human BGC cells assessed as cell growth inhibition after 24 hrs by MTT assay. Format: functional, cell-based. Put shortly:
as §1

The test system of series [4] is A-375. In words: Cytotoxicity against human A375 cells assessed as cell growth inhibition after 24 hrs by MTT assay. The note with it: A-375, 24 h. In kind it is functional, cell-based. The method in brief:
as §1

Series [5] deals with HT-29. Briefly: Cytotoxicity against human HT-29 cells assessed as cell growth inhibition after 24 hrs by MTT assay. Format: functional, cell-based. As to conditions: HT-29, 24 h. Put shortly: as §1
In series [6] the test system is 769-P. In words: Cytotoxicity against human 769-P cells assessed as cell growth inhibition after 24 hrs by MTT assay. In kind it is functional, cell-based. Put shortly:
as §1

Series [7] concerns SK-OV-3. Briefly: Cytotoxicity against human SKOV3 cells assessed as cell growth inhibition after 24 hrs by MTT assay. In kind it is functional, cell-based. As to conditions: SK-OV-3, 24 h. The method in brief:
as §1

Series [8] deals with ECa-109 cell line. In words: Cytotoxicity against human ECA109 cells assessed as cell growth inhibition after 24 hrs by MTT assay. Format: functional, cell-based. The note with it: ECa-109, 24 h. The method in brief: as §1
Series [9] has as its system Lewis lung carcinoma cell line. Briefly: Cytotoxicity against mouse LLC cells assessed as cell growth inhibition after 24 hrs by MTT assay. In kind it is functional, cell-based. The method in brief: as §1
Series [10] can be described thus: Acute toxicity in ip dosed Kunming mouse observed continuously for first 2 hrs, intermittently for next 24 hrs and occasionally thereafter for 14 days. Format: organism-based. As to conditions: in vivo. Put shortly:
(§2)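 SPF KM mice, 6-8 weeks, 19-22 g, fasted overnight with water available. Single i.p. dose, 5.0 to 500 mg kg-1 in 0.5% CMC-Na, 10 mice per group (5 male, 5 female). Observed for behaviour, neurotoxic signs and deaths, then killed on day 14 and heart, liver and kidneys inspected macroscopically. LD50 derived graphically.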

Series [11] relates to Mus musculus. Briefly: Neurotoxicity in Kunming mouse assessed as tremble at 5 to 500 mg/kg, ip observed continuously for first 2 hrs, intermittently for next 24 hrs and occasionally thereafter for 14 days. Format: toxicity, organism-based. As to conditions: in vivo. The method in brief: as §2
In series [12] the test system is Mus musculus. Briefly: Neurotoxicity in Kunming mouse assessed as twitch at 5 to 500 mg/kg, ip observed continuously for first 2 hrs, intermittently for next 24 hrs and occasionally thereafter for 14 days. Format: toxicity, organism-based. The note with it: in vivo. Put shortly: as §2
The test system of series [13] is Mus musculus. In words: Neurotoxicity in Kunming mouse assessed as jumping behavior at 5 to 500 mg/kg, ip observed continuously for first 2 hrs, intermittently for next 24 hrs and occasionally thereafter for 14 days. In kind it is toxicity, organism-based. As to conditions: in vivo. The method in brief:
as §2

The subject of series [14] is Mus musculus. In words: Neurotoxicity in Kunming mouse assessed as supination at 5 to 500 mg/kg, ip observed continuously for first 2 hrs, intermittently for next 24 hrs and occasionally thereafter for 14 days. Format: toxicity, organism-based. The note with it: in vivo. The method in brief: as §2
The test system of series [15] is Mus musculus. Briefly: Acute toxicity in ip dosed Kunming mouse assessed as death at higher dose up to 4 to 8 hrs. In kind it is organism-based. The note with it: in vivo. The method in brief: as §2
Series [16] relates to Mus musculus. Briefly: Cardiotoxicity in Kunming mouse at 5 to 500 mg/kg, ip after 14 days by macroscopic method. Format: toxicity, organism-based. As to conditions: in vivo, 336 h.
In series [17] the test system is Mus musculus. In words: Nephrotoxicity in Kunming mouse at 5 to 500 mg/kg, ip after 14 days by macroscopic method. In kind it is toxicity, organism-based. The note with it: in vivo, 336 h.
Series [18] has as its system Mus musculus. Briefly: Hepatotoxicity in Kunming mouse at 5 to 500 mg/kg, ip after 14 days by macroscopic method. In kind it is toxicity, organism-based. The note with it: in vivo, 336 h.
Series [19] relates to Sarcoma-180. In words: Antitumor activity against mouse Sarcoma 180 cells implanted in mouse assessed as tumor growth inhibition at 8.3 mg/kg, ip administered once per day for 7 consecutive days starting from 24 hrs post tumor inoculation and measured on day 21 post tumor inoculation relative to control. Format: functional. As to conditions: Sarcoma-180, ip, read-out: TGI. Put shortly:
(§3)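 Tumor cells were harvested from 7-day donor tumors, and 2×10^6 viable cells/mouse were injected s.c. in the armpit. Groups of 10 female mice received i.p. compound daily for 7 days, starting 24 h after inoculation. Controls were vehicle (negative) and CTX 30 mg/kg (positive). Body weight was recorded every 3 days. On day 21 tumors were excised and weighed, and inhibition was calculated as (C−T)/C×100 from mean tumor weights.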

Series [20] concerns Lewis lung carcinoma cell line. Briefly: Antitumor activity against mouse LLC cells implanted in mouse assessed as tumor growth inhibition at 8.3 mg/kg, ip administered once per day for 7 consecutive days starting from 24 hrs post tumor inoculation and measured on day 21 post tumor inoculation relative to control. Format: functional. The note with it: read-out: TGI. The method in brief:
as §3

Series [21] concerns Lewis lung carcinoma cell line. In words: Antimigratory activity against mouse LLC cells assessed as reduction in wound closure at 50 uM after 24 hrs by inverted microscopic method. Format: functional, cell-based. The method in brief: (§4)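 HT-29 or LLC cells (about 1×10^6/mL) were grown to 90% confluence and given a single straight pipette-tip scratch. After a PBS wash, fresh FBS-containing medium with various compound concentrations was added for 24 h. Migration distance was measured under an inverted microscope. Each assay was done three times, with CA4P as positive control.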

In series [22] the test system is HT-29. In words: Antimigratory activity against human HT-29 cells assessed as reduction in wound closure at 0.5 to 50 uM after 24 hrs by inverted microscopic method. Format: functional, cell-based. The method in brief:
as §4

Series [23] concerns Chorioallantoic membrane. Briefly: In vivo antiangiogenic activity in chicken embryo chorioallantoic membrane at 50 uM/disc after 48 hrs by microscopic method. In kind it is functional, organism-based. As to conditions: Gallus gallus.
The test system of series [24] is Sarcoma-180. Briefly: Antitumor activity against mouse Sarcoma 180 cells implanted in mouse assessed as tumor growth inhibition at 10 mg/kg, ip administered once per day for 7 consecutive days starting from 24 hrs post tumor inoculation and measured on day 21 post tumor inoculation relative to control. In kind it is functional. The note with it: Sarcoma-180, ip, read-out: TGI. Put shortly:
as §3

For series [25], the system named is Sarcoma-180. Briefly: Antitumor activity against mouse Sarcoma 180 cells implanted in mouse assessed as tumor growth inhibition at 1.6 mg/kg, ip administered once per day for 7 consecutive days starting from 24 hrs post tumor inoculation and measured on day 21 post tumor inoculation relative to control. Format: functional. The note with it: Sarcoma-180, ip, read-out: TGI. The method in brief: as §3

Series [26] deals with Lewis lung carcinoma cell line. Briefly: Antitumor activity against mouse LLC cells implanted in mouse assessed as tumor growth inhibition at 1.6 mg/kg, ip administered once per day for 7 consecutive days starting from 24 hrs post tumor inoculation and measured on day 21 post tumor inoculation relative to control. In kind it is functional. As to conditions: read-out: TGI. Put shortly:
as §3

Structures are written as SMILES. Activity calls are given as the source filed them. The calls are words filed in the database; no cut-off is given here.

One may read the IC50 as the concentration that inhibits the measured activity by half. In general, LD50 refers to the dose at which mortality reaches 50%. A higher LD50 goes with lower toxicity.

Take `COc1ccc(-c2nccc3c4ccccc4n(CCCCOc4ccc5c6ccnc(C)c6n(CCCc6ccccc6)c5c4)c23)cc1.Cl`: the IC50 in series [1] was determined as 14.1 µM; in [2], 8.5 µM; in series [3], 12.1 µM; in series [4], 13.6 µM; in [5], 13.3 µM; in [6], 4.9 µM. Besides, the IC50 in series [7] is 4.2 µM; in series [8], 4.5 µM; in [9], 3.4 µM. In [10], this compound had an LD50 at 14 days of 41.5 mg/kg. Also, the Activity result is “Non-Toxic” in [11]; “Non-Toxic” in [12]; “Non-Toxic” in series [13]; “Non-Toxic” in series [14]; “Toxic” in series [15]; “Non-Toxic” in [16]. In addition, the Activity entry in series [17] and in series [18] was “Non-Toxic” each time. Besides, the inhibition in vivo at 8.3 mg/kg in series [19] came out at 54.6%; in series [20], 48.1%. In addition, the result in [21], in [22] and in series [23] was Active.

As to `Cc1nccc2c3ccc(OCCCCn4c5ccccc5c5ccncc54)cc3n(CCCc3ccccc3)c12.Cl`, the IC50 in series [1] came to 9.7 µM; in series [2] it was 4.5 µM; in series [3], 8.5 µM; in [4], 33.4 µM; in [5] it was 15.9 µM; in series [6], 10.7 µM. In addition, the IC50 in series [7] stood at 13.8 µM; in series [8], 9.5 µM; in [9], 9.6 µM. Besides, in [10], the LD50 at 14 days stood at 50 mg/kg. For the same compound, the Activity result in [11] is on record as “Non-Toxic”; in series [12], “Non-Toxic”; in series [13], “Non-Toxic”; in [14], “Non-Toxic”; in series [15], “Toxic”; in series [16], “Non-Toxic”. Besides, the Activity result in series [17] and in [18] was “Non-Toxic” each time. The inhibition in vivo at 10 mg/kg in series [24] amounted to 33.5%.

As to `COc1ccc2c3ccnc(C)c3n(CCCCOc3ccc4c5ccnc(C)c5n(CCCc5ccccc5)c4c3)c2c1.Cl`, the IC50 in series [1] worked out at 5.6 µM; in series [2] it was 23.4 µM; in [3], 4.7 µM; in series [4], 15.3 µM; in series [5], 21.6 µM; in [6], 8.5 µM. Moreover, the results for the IC50 in series [7], in [8] and in series [9] were 30 µM, 18.4 µM and 14.4 µM, respectively. This compound also returned an LD50 at 14 days in series [10] of 8 mg/kg. The Activity entry in series [11] was “Toxic”; in [12], “Toxic”; in series [13], “Toxic”; in [14] it was “Toxic”; in [15], “Toxic”; in series [16] it was “Non-Toxic”. Also, the Activity entry in series [17] and in [18] was “Non-Toxic” in each case. In addition, the inhibition in vivo at 1.6 mg/kg in series [25] came out at 49.9%; in series [26] it was 38.2%.
